Measurements from ChEMBL document CHEMBL2163244, “Structure-guided design, synthesis and biological evaluation of novel DNA ligase inhibitors with in vitro and in vivo anti-staphylococcal activity” (Bioorg Med Chem Lett, 2012).
Values after ≈ are worked out from the molar mass of the structure shown. Active and inactive are the calls of the source. The rule behind the calls is not given here.

Legend:
Streptococcus pneumoniae = assay: Antibacterial activity against wild type Streptococcus pneumoniae A-216 by CLSI dilution method; type: functional
Staphylococcus aureus = assay: Antibacterial activity against wild type Staphylococcus aureus ATCC 29213 by CLSI dilution method; type: functional
[1] = target: T1, Dihydrofolate reductase (Homo sapiens) (UniProt P00374); assay: Inhibition of human DHFR
T1 sequence (whole entry): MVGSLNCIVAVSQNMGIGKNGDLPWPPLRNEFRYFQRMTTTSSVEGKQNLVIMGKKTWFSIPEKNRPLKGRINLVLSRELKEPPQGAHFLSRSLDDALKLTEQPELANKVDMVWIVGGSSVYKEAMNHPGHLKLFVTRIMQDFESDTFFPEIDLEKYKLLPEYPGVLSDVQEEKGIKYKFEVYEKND

Escherichia coli [2] = assay: Antibacterial activity against tolC/rfaC-deficient Escherichia coli; type: functional
[3] = target: DNA ligase 1 (Homo sapiens) (UniProt P18858); assay: Inhibition of human DNA Ligase 1
Escherichia coli [4] = assay: Antibacterial activity against tolC/rfaC-deficient Escherichia coli harboring ligA251 mutant; type: functional
Summary of the method: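 MIC read-out. The E. coli strain carries only the ligA251 allele (L15F exchange), which gives more than 20-fold reduced ligation activity and sensitizes it to LigA inhibitors.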

[5] = Inhibition of Streptococcus pneumoniae NAD-dependent DNA ligase assessed as equilibrium dissociation constant
Haemophilus influenzae = assay: Antibacterial activity against wild type Haemophilus influenzae A921 by CLSI dilution method; type: functional
[6] = Inhibition of Escherichia coli NAD-dependent DNA ligase

DNA ligase 1 (Homo sapiens), sequence (P18858 whole entry): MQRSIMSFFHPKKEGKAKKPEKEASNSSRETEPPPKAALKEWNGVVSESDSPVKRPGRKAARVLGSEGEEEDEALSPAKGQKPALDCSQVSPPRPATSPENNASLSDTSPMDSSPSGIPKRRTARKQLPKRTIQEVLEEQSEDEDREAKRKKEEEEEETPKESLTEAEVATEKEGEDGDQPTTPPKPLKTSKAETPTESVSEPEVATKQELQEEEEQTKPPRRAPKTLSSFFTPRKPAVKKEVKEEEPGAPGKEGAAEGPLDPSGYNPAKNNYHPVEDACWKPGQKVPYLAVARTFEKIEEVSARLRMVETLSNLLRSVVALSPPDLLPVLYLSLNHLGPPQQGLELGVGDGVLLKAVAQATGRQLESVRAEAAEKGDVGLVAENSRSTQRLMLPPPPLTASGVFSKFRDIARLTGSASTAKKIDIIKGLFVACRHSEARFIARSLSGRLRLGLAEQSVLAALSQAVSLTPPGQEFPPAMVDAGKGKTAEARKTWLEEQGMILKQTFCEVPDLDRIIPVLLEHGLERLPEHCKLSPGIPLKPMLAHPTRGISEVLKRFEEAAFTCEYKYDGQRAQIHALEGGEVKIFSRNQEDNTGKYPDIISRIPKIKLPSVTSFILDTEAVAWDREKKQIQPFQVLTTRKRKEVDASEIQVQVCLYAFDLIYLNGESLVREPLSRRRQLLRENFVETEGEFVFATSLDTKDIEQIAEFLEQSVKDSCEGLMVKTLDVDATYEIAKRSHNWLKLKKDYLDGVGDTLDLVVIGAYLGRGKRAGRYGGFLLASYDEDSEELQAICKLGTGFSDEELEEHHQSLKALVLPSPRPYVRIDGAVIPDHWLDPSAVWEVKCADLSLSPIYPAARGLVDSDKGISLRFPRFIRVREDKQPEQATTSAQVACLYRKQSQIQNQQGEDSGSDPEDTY

| Structure (SMILES) | MIC (Streptococcus pneumoniae) [mg/L] | MIC (Staphylococcus aureus) [mg/L] | inhibition [1] | MIC (Escherichia coli [2]) [mg/L] | inhibition [3] | MIC (Escherichia coli [4]) [mg/L] | Kd [5] [µM] | MIC (Haemophilus influenzae) [mg/L] | IC50 [6] [µM] |
| --- | --- | --- | --- | --- | --- | --- | --- | --- | --- |
| NC(=O)c1cc2c(-c3ccccc3)cc(C(F)(F)F)nc2nc1N | > 16 | > 16 | inactive | 32 (≈ 96.3 µM) | inactive | 0.5 (≈ 1.5 µM) | 0.237 | 8 (≈ 24.1 µM) | 2.5 |
| Cc1cc2cc(C(N)=O)c(N)nc2nc1C(F)(F)F | 8 (≈ 29.6 µM) | 4 (≈ 14.8 µM) | inactive | 0.5 (≈ 1.85 µM) | inactive | 0.063 (≈ 0.233 µM) | 0.048 | 0.25 (≈ 0.925 µM) | 0.5 |
| C=CCc1c(Cl)nc2nc(N)c(C(N)=O)cc2c1C | > 16 | 8 (≈ 28.9 µM) | inactive | 8 (≈ 28.9 µM) | inactive | 0.125 (≈ 0.452 µM) | 0.116 | 4 (≈ 14.5 µM) | 0.8 |
| NCc1cc(C(F)(F)F)nc2nc(N)c(C(N)=O)cc12 | > 16 | > 16 | inactive | > 16 | inactive | 1 (≈ 3.51 µM) | 0.102 | 4 (≈ 14 µM) | 2.5 |
| NC(=O)c1cc2ccc(C(F)(F)F)nc2nc1N | > 16 | 8 (≈ 31.2 µM) | inactive | 16 (≈ 62.5 µM) | inactive | 0.125 (≈ 0.488 µM) | 0.101 | 0.5 (≈ 1.95 µM) | 0.5 |
| CC(C)(C)c1nc2nc(N)c(C(N)=O)cc2cc1Br | 8 (≈ 24.8 µM) | 4 (≈ 12.4 µM) | inactive | 8 (≈ 24.8 µM) | inactive | 0.25 (≈ 0.774 µM) | 0.077 | 2 (≈ 6.19 µM) | 0.3 |
| NC(=O)c1cc2c(N3CCC(O)CC3)c(Br)c(C(F)(F)F)nc2nc1N | 16 (≈ 36.8 µM) | > 16 | inactive | 8 (≈ 18.4 µM) | inactive | 0.25 (≈ 0.576 µM) | 0.039 | > 16 | 0.7 |
| Nc1ccc2c(Cl)cc(C(F)(F)F)nc2n1 | – | – | – | – | – | – | – | – | 25 |
| NC(=O)c1cc2c(N3CC[C@@H](N)C3)c(Br)c(C(F)(F)F)nc2nc1N | > 16 | > 16 | inactive | > 16 | inactive | 1 (≈ 2.39 µM) | 0.086 | 8 (≈ 19.1 µM) | 1 |
| CC(C)(OCc1ccccc1)c1nc2nc(N)c(C(N)=O)cc2cc1Br | > 16 | > 16 | inactive | > 16 | inactive | 8 (≈ 19.3 µM) | 4.31 | > 16 | > 5 |
| NC(=O)c1cc2cc(CCc3ccccc3)c(C(F)(F)F)nc2nc1N | > 16 | > 16 | inactive | > 16 | inactive | 32 (≈ 88.8 µM) | 1.22 | > 16 | > 10 |
| C=Cc1cc2cc(C(N)=O)c(N)nc2nc1C(F)(F)F | > 16 | 2 (≈ 7.09 µM) | inactive | 8 (≈ 28.3 µM) | inactive | 0.125 (≈ 0.443 µM) | 0.089 | 1 (≈ 3.54 µM) | 0.4 |
| CCc1cc2cc(C(N)=O)c(N)nc2nc1C(F)(F)F | > 16 | 4 (≈ 14.1 µM) | inactive | 8 (≈ 28.1 µM) | inactive | 0.25 (≈ 0.88 µM) | 0.075 | 2 (≈ 7.04 µM) | 0.6 |
| CC(C)c1cc2cc(C(N)=O)c(N)nc2nc1C(F)(F)F | > 16 | 16 (≈ 53.6 µM) | inactive | > 16 | inactive | 1 (≈ 3.35 µM) | 0.152 | 8 (≈ 26.8 µM) | 0.8 |
| NC(=O)c1cc2c(CCO)cc(C(F)(F)F)nc2nc1N | > 16 | > 16 | inactive | > 16 | inactive | 1 (≈ 3.33 µM) | 0.431 | 1 (≈ 3.33 µM) | 10 |
| NC(=O)c1cc2c3c(c(Cl)nc2nc1N)CC3 | > 16 | 16 (≈ 64.3 µM) | inactive | 8 (≈ 32.2 µM) | inactive | 0.25 (≈ 1.01 µM) | 0.152 | 8 (≈ 32.2 µM) | 0.6 |
| NC(=O)c1cc2cc(Br)c(C3CCCC3)nc2nc1N | > 16 | > 16 | inactive | > 16 | inactive | 4 (≈ 11.9 µM) | 0.184 | > 16 | 0.5 |
| CC(C)(C)OC(=O)N1CC(c2nc3nc(N)c(C(N)=O)cc3cc2Br)C1 | > 16 | > 16 | inactive | > 16 | inactive | – | 2.61 | > 16 | > 5 |
| NC(=O)c1cc2c(N3CC[C@@H](O)C3)c(Br)c(C(F)(F)F)nc2nc1N | 8 (≈ 19 µM) | 8 (≈ 19 µM) | inactive | 4 (≈ 9.52 µM) | inactive | 0.125 (≈ 0.297 µM) | 0.031 | 8 (≈ 19 µM) | 0.7 |
| COCCc1cc(C(F)(F)F)nc2nc(N)c(C(N)=O)cc12 | > 16 | > 16 | inactive | > 16 | inactive | 2 (≈ 6.36 µM) | 0.458 | 4 (≈ 12.7 µM) | 10 |
| NC(=O)c1cc2c(N3CC(O)C3)c(Br)c(C(F)(F)F)nc2nc1N | > 16 | 16 (≈ 39.4 µM) | inactive | 4 (≈ 9.85 µM) | inactive | 0.125 (≈ 0.308 µM) | 0.043 | 4 (≈ 9.85 µM) | 0.5 |
| NC(=O)c1cc2cc(Cc3ccccc3)c(C(F)(F)F)nc2nc1N | > 16 | > 16 | inactive | 16 (≈ 46.2 µM) | inactive | 0.125 (≈ 0.361 µM) | 0.141 | 4 (≈ 11.6 µM) | 0.8 |
| Cc1cc(C(F)(F)F)nc2nc(N)c(C(N)=O)cc12 | > 16 | 8 (≈ 29.6 µM) | inactive | 4 (≈ 14.8 µM) | inactive | 0.25 (≈ 0.925 µM) | 0.048 | 0.5 (≈ 1.85 µM) | 0.5 |
